Measurements as given in ChEMBL document CHEMBL1641377, “Discovery of novel, potent, selective, and orally active human glucagon receptor antagonists containing a pyrazole core” (Bioorg Med Chem Lett, 2011).
The source made the active and inactive calls. The calls are words filed in the database; no cut-off is given here.

What was measured:
Homo sapiens = organism: Homo sapiens; test: Binding affinity to human sodium channel up to 10 uM
[1] = Plasma concentration in dog at 1 to 10 mg/kg, iv after 30 mins; format: ADME, organism-based, Canis lupus familiaris; parameters: dose 1-10 mg/kg, route intravenous
[2] = Volume of distribution at steady state in dog at 0.5 mg/kg, iv and 2 mg/kg, po; format: ADME, organism-based, Canis lupus familiaris; conditions: in vivo, read-out: Vdss
[3] = Plasma concentration in rhesus monkey at 10 mg/kg, po after 4 hrs; format: ADME, organism-based, Macaca mulatta; parameters: dose 10 mg/kg, route oral
Procedure, shortened: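 Overnight-fasted rhesus monkeys received the oral dose 4 h before the glucagon challenge (15 µg/kg im, time zero). Plasma drug level was sampled at the time of the challenge (t = 0, n = 4). Plasma glucose was then followed every 10 min and expressed as the change from time zero.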

Mus musculus [4] = test: Dose normalized AUC in mouse at 2 mg/kg, po; format: ADME, organism-based; parameters: dose 2 mg/kg, route oral; conditions: in vivo
[5] = Half life in rat at 1 mg/kg, iv and 2 mg/kg, po; format: ADME, organism-based; conditions: in vivo
Rhesus monkey = test: Dose normalized AUC in rhesus monkey at 2 mg/kg, po; format: ADME, organism-based, Macaca mulatta; parameters: dose 2 mg/kg, route oral; conditions: in vivo
[6] = Blood clearance in mouse at 1 mg/kg, iv and 2 mg/kg, po; format: ADME, organism-based
[7] = Volume of distribution at steady state in mouse at 1 mg/kg, iv and 2 mg/kg, po; format: ADME, organism-based; conditions: in vivo, read-out: Vdss
[8] = target: T1, Nuclear receptor subfamily 1 group I member 2 (Homo sapiens, UniProt O75469); test: Activity at human PXR
T1 sequence (O75469 whole entry): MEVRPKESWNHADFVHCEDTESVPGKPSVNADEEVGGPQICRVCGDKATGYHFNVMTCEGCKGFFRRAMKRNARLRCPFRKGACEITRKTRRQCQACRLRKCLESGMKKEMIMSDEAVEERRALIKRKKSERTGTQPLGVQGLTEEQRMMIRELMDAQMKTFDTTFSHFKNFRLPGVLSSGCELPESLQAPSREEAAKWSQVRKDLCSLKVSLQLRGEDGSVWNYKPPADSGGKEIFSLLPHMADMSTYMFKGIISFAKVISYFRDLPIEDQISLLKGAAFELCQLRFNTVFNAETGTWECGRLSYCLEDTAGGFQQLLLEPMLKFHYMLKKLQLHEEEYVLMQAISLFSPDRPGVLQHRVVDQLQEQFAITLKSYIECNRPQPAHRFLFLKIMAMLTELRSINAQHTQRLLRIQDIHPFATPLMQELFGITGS

[9] = Cmax in dog at 2 mg/kg, po; format: ADME, organism-based, Canis lupus familiaris; parameters: dose 2 mg/kg, route oral; conditions: in vivo
[10] = Plasma clearance in rat at 1 mg/kg, iv and 2 mg/kg, po; format: ADME, organism-based
[11] = Half life in mouse at 1 mg/kg, iv and 2 mg/kg, po; format: ADME, organism-based; conditions: in vivo
Cytochrome P450 3A4 = Cytochrome P450 3A4 (Homo sapiens, UniProt P08684); test: Inhibition of CYP3A4; format: ADME
Mus musculus [12] = test: In vivo occupancy of human GCGR transfected in mouse at 10 mg/kg, po after 1 hr; format: functional
Procedure, shortened: (§1)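 In vivo receptor occupancy measured in hGCGR transgenic mice after oral dosing, at 1 h post-dose (30 and 10 mpk) and in a separate experiment at 1, 3 and 8 h after 10 mpk.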

Mus musculus [13] = test: Antihyperglycemic activity in streptozotocin-induced diabetes mouse model assessed as decrease in blood glucose AUC level at 10 mg/kg, po after 4 weeks; format: functional; conditions: 672 h
Procedure, shortened: (§2)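 Diabetic model: hGCGR transgenic mice on high-fat diet for eight weeks, streptozotocin-treated during the last four weeks; single oral dose, blood glucose AUC over 2–6 h measured.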

[14] = Half life in rhesus monkey at 0.5 mg/kg, iv and 2 mg/kg, po; format: ADME, organism-based, Macaca mulatta; conditions: in vivo
Mus musculus [15] = test: Antihyperglycemic activity in streptozotocin-induced diabetes mouse model assessed as decrease in blood glucose AUC level at 30 mg/kg, po after 4 weeks; format: functional; conditions: 672 h; procedure, shortened: as §2
[16] = target: Glucagon-like peptide 1 receptor (Homo sapiens, UniProt P43220); test: Antagonist activity at human GLP1R expressed in CHO cells assessed as inhibition of glucagon-induced cAMP accumulation; format: functional, cell-based
[17] = Cmax in rhesus monkey at 2 mg/kg, po; format: ADME, organism-based, Macaca mulatta; parameters: dose 2 mg/kg, route oral; conditions: in vivo
[18] = Volume of distribution at steady state in rat at 1 mg/kg, iv and 2 mg/kg, po; format: ADME, organism-based; conditions: in vivo, read-out: Vdss
Cytochrome P450 2C8 = target: T2, Cytochrome P450 2C8 (Homo sapiens, UniProt P10632); test: Inhibition of CYP2C8; format: ADME
T2 sequence (P10632 whole entry): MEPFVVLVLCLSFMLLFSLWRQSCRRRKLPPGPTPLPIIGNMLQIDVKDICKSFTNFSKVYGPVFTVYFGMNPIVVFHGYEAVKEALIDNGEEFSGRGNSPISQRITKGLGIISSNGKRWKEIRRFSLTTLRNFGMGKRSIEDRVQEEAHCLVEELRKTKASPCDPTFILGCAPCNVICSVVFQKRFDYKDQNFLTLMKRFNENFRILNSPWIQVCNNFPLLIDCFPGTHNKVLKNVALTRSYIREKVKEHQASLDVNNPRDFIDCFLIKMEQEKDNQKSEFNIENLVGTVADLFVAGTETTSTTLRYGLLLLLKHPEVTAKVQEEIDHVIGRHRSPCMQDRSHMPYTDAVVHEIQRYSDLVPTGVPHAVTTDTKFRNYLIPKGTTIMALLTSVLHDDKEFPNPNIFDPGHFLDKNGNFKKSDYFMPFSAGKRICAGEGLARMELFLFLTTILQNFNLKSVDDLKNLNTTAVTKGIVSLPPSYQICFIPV

[19] = Plasma clearance in rhesus monkey at 0.5 mg/kg, iv and 2 mg/kg, po; format: ADME, organism-based, Macaca mulatta
Mus musculus [20] = test: In vivo occupancy of human GCGR transfected in mouse at 10 mg/kg after 3 hrs; format: functional; procedure, shortened: as §1
Canis familiaris = test: Cardiotoxicity in dog assessed as effect on cardiovascular parameters at 1 to 10 mg/kg, iv after 30 mins; format: toxicity, organism-based, Canis lupus familiaris, Heart; parameters: dose 1-10 mg/kg, route intravenous; conditions: in vivo, 0.5 h
Mus musculus [21] = test: Antidiabetic activity in transgenic mouse expressing human GCGR assessed as inhibition of glucagon-induced blood glucose excursion at 10 mg/kg, po administered 60 mins before glucagon challenge measured after 48 mins; format: functional, organism-based; parameters: dose 10 mg/kg
Procedure, shortened: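 hGCGR transgenic mice (only functional receptor is human GCGR), 9 per group, given compound orally, then glucagon 15 µg/kg IP 60 min later (one arm dosed 30 mpk three hours before challenge); blood glucose monitored at 12, 24, 36 and 48 min after glucagon.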

[22] = target: Pituitary adenylate cyclase-activating polypeptide type I receptor (Homo sapiens, UniProt P41586); test: Antagonist activity at human PACAPR1 expressed in CHO cells assessed as inhibition of glucagon-induced cAMP accumulation; format: functional, cell-based
Glucagon receptor = Glucagon receptor (Homo sapiens, UniProt P47871); test: Antagonist activity at human GCGR expressed in CHO cells assessed as inhibition of glucagon-induced cAMP accumulation; format: functional, cell-based
Procedure, shortened: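 Inhibition of glucagon-induced cAMP accumulation in CHO cells transfected with human GCGR; IC50 derived, n given where replicated.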

[23] = Drug level in blood of transgenic mouse expressing human GCGR at 10 mg/kg, po after 45 mins; format: ADME, organism-based; parameters: dose 10 mg/kg, route oral; conditions: read-out: Drug uptake
Procedure, shortened: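 Blood drug concentration sampled in hGCGR transgenic mice during the oral glucagon-challenge pharmacodynamic assay at 45 and 120 min post dose, 10 and 30 mpk groups, n = 3 per group.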

Chain of Cytochrome P450 3A4 (P08684 whole entry): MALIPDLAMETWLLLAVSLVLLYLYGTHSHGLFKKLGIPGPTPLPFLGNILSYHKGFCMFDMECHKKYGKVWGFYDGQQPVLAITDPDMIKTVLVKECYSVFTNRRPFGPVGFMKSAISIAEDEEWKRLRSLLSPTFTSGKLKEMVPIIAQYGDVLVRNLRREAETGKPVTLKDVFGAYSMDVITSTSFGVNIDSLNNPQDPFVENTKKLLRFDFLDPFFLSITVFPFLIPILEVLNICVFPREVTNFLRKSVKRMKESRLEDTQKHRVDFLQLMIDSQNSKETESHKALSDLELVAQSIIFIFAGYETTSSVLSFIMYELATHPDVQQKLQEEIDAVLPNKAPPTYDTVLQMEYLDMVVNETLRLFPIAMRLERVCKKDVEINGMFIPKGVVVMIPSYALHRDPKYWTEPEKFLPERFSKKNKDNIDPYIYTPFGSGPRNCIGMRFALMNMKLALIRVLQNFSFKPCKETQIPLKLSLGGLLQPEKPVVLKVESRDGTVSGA
Chain of Glucagon receptor (P47871 whole entry): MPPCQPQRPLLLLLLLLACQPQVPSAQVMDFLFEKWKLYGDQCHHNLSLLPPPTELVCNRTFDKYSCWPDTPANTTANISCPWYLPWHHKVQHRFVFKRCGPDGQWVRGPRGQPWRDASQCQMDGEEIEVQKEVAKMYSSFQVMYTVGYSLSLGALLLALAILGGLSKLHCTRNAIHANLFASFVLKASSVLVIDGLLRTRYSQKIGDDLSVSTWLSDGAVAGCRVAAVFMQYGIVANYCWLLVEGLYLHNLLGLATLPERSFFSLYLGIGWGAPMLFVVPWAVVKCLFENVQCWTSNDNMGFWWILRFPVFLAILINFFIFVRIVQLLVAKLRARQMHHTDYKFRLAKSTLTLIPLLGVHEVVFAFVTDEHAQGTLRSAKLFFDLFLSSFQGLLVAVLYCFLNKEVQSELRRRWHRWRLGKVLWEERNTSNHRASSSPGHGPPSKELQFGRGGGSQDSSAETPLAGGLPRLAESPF
Chain of Pituitary adenylate cyclase-activating polypeptide type I receptor (P41586 whole entry): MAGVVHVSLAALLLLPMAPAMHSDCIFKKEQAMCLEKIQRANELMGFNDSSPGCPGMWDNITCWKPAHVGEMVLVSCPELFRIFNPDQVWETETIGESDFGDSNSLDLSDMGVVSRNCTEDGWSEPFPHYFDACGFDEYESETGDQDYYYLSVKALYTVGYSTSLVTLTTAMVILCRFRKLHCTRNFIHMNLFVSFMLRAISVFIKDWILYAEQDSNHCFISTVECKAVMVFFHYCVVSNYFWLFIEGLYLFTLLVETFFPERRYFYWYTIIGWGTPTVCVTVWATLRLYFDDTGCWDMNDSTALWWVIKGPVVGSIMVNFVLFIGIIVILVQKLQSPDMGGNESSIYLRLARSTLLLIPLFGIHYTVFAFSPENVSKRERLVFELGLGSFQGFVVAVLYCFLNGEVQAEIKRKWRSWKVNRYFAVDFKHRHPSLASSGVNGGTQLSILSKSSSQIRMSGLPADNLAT
Chain of Glucagon-like peptide 1 receptor (P43220 whole entry): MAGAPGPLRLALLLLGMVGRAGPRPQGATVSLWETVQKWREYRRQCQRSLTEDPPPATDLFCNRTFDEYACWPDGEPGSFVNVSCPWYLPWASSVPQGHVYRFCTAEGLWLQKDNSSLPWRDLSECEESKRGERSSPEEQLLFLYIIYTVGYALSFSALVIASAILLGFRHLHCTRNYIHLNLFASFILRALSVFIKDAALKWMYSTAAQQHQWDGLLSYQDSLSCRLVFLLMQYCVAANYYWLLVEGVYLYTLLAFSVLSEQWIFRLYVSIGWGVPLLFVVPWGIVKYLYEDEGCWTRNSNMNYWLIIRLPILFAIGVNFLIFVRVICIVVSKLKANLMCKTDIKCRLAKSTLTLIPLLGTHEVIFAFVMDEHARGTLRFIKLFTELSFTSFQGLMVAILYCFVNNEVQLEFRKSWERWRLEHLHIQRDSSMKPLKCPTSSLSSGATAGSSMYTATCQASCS

Activity (Homo sapiens): inactive | concentration at 0.5 h [1]: 96 µM | Vd [2]: 0.14 L/kg | concentration at 4 h [3]: 8.8 µM | AUC (Mus musculus [4]): 0.73 µM·kg·h/mg | half-life [5]: 6.5 h | AUC (Rhesus monkey): 30 µM·kg·h/mg | clearance [6]: 6.1 mL/min/kg | Vd [7]: 1.1 L/kg | EC50 [8]: > 25 µM | Cmax [9]: 7.7 µM | clearance [10]: 1.6 mL/min/kg | half-life [11]: 2.3 h | IC50 (Cytochrome P450 3A4): 39 µM | half-life [14]: 10 h | IC50 [16]: > 10 µM | Cmax [17]: 4.2 µM | Vd [18]: 0.75 L/kg | IC50 (Cytochrome P450 2C8): 19 µM | clearance [19]: 0.68 mL/min/kg | IC50 [22]: > 7 µM | IC50 (Glucagon receptor): 0.11 µM | concentration at 0.75 h [23]: 3.55 µM
Structure (SMILES): O=C(O)CCNC(=O)c1ccc(Cn2nc(-c3cc(Cl)cc(Cl)c3)cc2-c2ccc(OC(F)(F)F)cc2)cc1
Activity (Mus musculus [12]): 51% | inhibition in vivo at 10 mg/kg (Mus musculus [13]): 27% | inhibition in vivo at 30 mg/kg (Mus musculus [15]): 37% | Activity (Mus musculus [20]): 60% | Activity (Canis familiaris): Non-toxic | inhibition (Mus musculus [21]): Active
